Experimental data reported in ChEMBL document CHEMBL1123176, “Synthesis and antitumor activity of cyclophosphamide analogues. 4. Preparation, kinetic studies, and anticancer screening of "phenylketophosphamide" and similar compounds related to the cyclophosphamide metabolite aldophosphamide” (1986).

Columns and labels:
Mus musculus [1] = assay: Increased life span against L1210 lymphoid leukemia cells in male BDF1 mice at a dose of 100 mg/kg; type: functional; settings: for ILS at 100 mg/kg: Mus musculus, BDF1, L1210, dose 100 mg/kg
In short: (§1)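 Male BDF1 mice, 6 weeks old, implanted ip with 1 × 10^5 L1210 lymphoid leukemia cells on day 0. Dosing was a single ip dose on day 2 in 10% Me2SO, except where noted: x7 schedules given ip on days 2 through 8; some arms given po; some arms in saline vehicle. Read-outs were % increased life span and survivors on day 60; some runs were duplicated.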

Mus musculus [2] = assay: Number of survivors on day 60 at a dose of 100 mg/kg; 0/7; type: functional; in short: as §1
Mus musculus [3] = assay: Number of survivors on the toxicity day (day = 15) at a dose of 100x1 mg/kg; type: functional
Mus musculus [4] = assay: Increased life span against L1210 lymphoid leukemia cells in male BDF1 mice at a dose of 200 mg/kg; type: functional; settings: for ILS at 200 mg/kg: Mus musculus, BDF1, L1210; in short: as §1
Mus musculus [5] = assay: Number of survivors on day 60 at a dose of 200 mg/kg; 0/7; type: functional; in short: as §1
Mus musculus [6] = assay: Number of survivors on day 60 at a dose of 50 mg/kg; 0/7; type: functional; in short: as §1
Mus musculus [7] = assay: Increased life span against L1210 lymphoid leukemia cells in male BDF1 mice at a dose of 400 mg/kg; type: functional; settings: for ILS at 400 mg/kg: Mus musculus, BDF1, L1210; in short: as §1
Mus musculus [8] = assay: Number of survivors on day 60 at a dose of 400 mg/kg; 7/7; type: functional; in short: as §1
Mus musculus [9] = assay: Compound was ested for antitumor activity against Lewis lung carcinoma cells implanted in CD2F1 female mice at a dose of 25x2 mg/kg; type: functional
Mus musculus [10] = assay: Number of survivors on the toxicity day (day = 5) at a dose of 400x1 mg/kg; 5/6; type: functional
Mus musculus [11] = assay: Number of survivors on the toxicity day (day = 5) at a dose of 50x1 mg/kg; 6/6; type: functional
Mus musculus [12] = assay: Compound was ested for antitumor activity against Lewis lung carcinoma cells implanted in male CD2F1 mice at a dose of 5x6 mg/kg; type: functional
Mus musculus [13] = assay: Compound was ested for antitumor activity against Lewis lung carcinoma cells implanted in male C57BL mice at a dose of 100 mg/kg; type: functional
Mus musculus [14] = assay: Compound was ested for antitumor activity against Lewis lung carcinoma cells implanted in male CD2F1 mice at a dose of 100x2 mg/kg; type: functional
Mus musculus [15] = assay: Number of survivors on day 60 at a dose of 5 x 7 ip administration day 2 through day; type: functional; in short: as §1
Mus musculus [16] = assay: Compound was ested for antitumor activity against Lewis lung carcinoma cells implanted in male CD2F1 mice at a dose of 400x2 mg/kg; Toxic doxe; type: functional, organism-based
Mus musculus [17] = assay: Increased life span against L1210 lymphoid leukemia cells in male BDF1 mice at a dose of 20x7 mg/kg; type: functional; in short: as §1
Mus musculus [18] = assay: Number of survivors on the toxicity day (day = 21) at a dose of 100x1 mg/kg; 5/7; type: functional
Mus musculus [19] = assay: Compound was ested for antitumor activity against Lewis lung carcinoma cells implanted in female CD2F1 mice at a dose of 100x2 mg/kg; type: functional
Mus musculus [20] = assay: Compound was ested for antitumor activity against Lewis lung carcinoma cells implanted in male CD2F1 mice at a dose of 200x2 mg/kg; type: functional
Mus musculus [21] = assay: Compound was ested for antitumor activity against Lewis lung carcinoma cells implanted in female CD2F1 mice at a dose of 50x2 mg/kg; type: functional
Mus musculus [22] = assay: Compound was ested for antitumor activity against Lewis lung carcinoma cells implanted in female CD2F1 mice at a dose of 200x2 mg/kg; T=Toxic doxe; type: functional, organism-based
Mus musculus [23] = assay: Increased life span against L1210 lymphoid leukemia cells in male BDF1 mice at a dose of 5x7 mg/kg; type: functional; in short: as §1
Mus musculus [24] = assay: Number of survivors on the toxicity day (day = 5) at a dose of 100x1 mg/kg; 6/6; type: functional
Mus musculus [25] = assay: Number of survivors on the toxicity day (day = 5) at a dose of 200x1 mg/kg; 5/6; type: functional
Mus musculus [26] = assay: Increased life span against L1210 lymphoid leukemia cells in male BDF1 mice at a dose of 15 mg/kg; type: functional; in short: as §1
Mus musculus [27] = assay: Number of survivors on the toxicity day (day = 5) at a dose of 200x1 mg/kg; 6/6; type: functional
Mus musculus [28] = assay: Increased life span against L1210 lymphoid leukemia cells in male BDF1 mice at a dose of 25 mg/kg; type: functional; in short: as §1
Mus musculus [29] = assay: Number of survivors on day 60 at a dose of 7.5 mg/kg; 0/7; type: functional; in short: as §1
Mus musculus [30] = assay: Increased life span against L1210 lymphoid leukemia cells in male BDF1 mice at a dose of 7.5 mg/kg; type: functional; in short: as §1
Mus musculus [31] = assay: Increased life span against L1210 lymphoid leukemia cells in male BDF1 mice at a dose of 30 mg/kg; type: functional; in short: as §1
Mus musculus [32] = assay: Increased life span against L1210 lymphoid leukemia cells in male BDF1 mice at a dose of 10x7 mg/kg; type: functional; in short: as §1
Mus musculus [33] = assay: Number of survivors on day 60 at a dose of 25 mg/kg; 0/7; type: functional; in short: as §1
Mus musculus [34] = assay: Number of survivors on the toxicity day (day = 5) at a dose of 25x1 mg/kg; 5/6; type: functional
Mus musculus [35] = assay: Increased life span against L1210 lymphoid leukemia cells in male BDF1 mice at a dose of 50 mg/kg; type: functional; in short: as §1
Mus musculus [36] = assay: Compound was ested for antitumor activity against Lewis lung carcinoma cells implanted in female CD2F1 mice at a dose of 125 x1 mg/kg; type: functional
Mus musculus [37] = assay: Number of survivors on the toxicity day (day = 15) at a dose of 250x1 mg/kg; 6/6; type: functional
Mus musculus [38] = assay: Number of survivors on day 60 at a dose of 200 mg/kg; 1/7; type: functional; in short: as §1
Mus musculus [39] = assay: Number of survivors on the toxicity day (day = 15) at a dose of 62.5x1 mg/kg; 6/6; type: functional
Mus musculus [40] = assay: Compound was ested for antitumor activity against Lewis lung carcinoma cells implanted in female CD2F1 mice at a dose of 500x1 mg/kg; type: functional
Mus musculus [41] = assay: Compound was ested for antitumor activity against Lewis lung carcinoma cells implanted in female CD2F1 mice at a dose of 62.5x1 mg/kg; type: functional
Mus musculus [42] = assay: Number of survivors on day 60 at a dose of 400 mg/kg; 5/7; type: functional; in short: as §1
Mus musculus [43] = assay: Compound was ested for antitumor activity against Lewis lung carcinoma cells implanted in female CD2F1 mice at a dose of 250x1 mg/kg; type: functional
Mus musculus [44] = assay: Number of survivors on the toxicity day (day = 15) at a dose of 125 x1 mg/kg; 6/6; type: functional
Mus musculus [45] = assay: Number of survivors on the toxicity day (day = 15) at a dose of 500x1 mg/kg; 5/6; type: functional
Mus musculus [46] = assay: Number of survivors on day 60 at a dose of 400 mg/kg; 0/7; type: functional; in short: as §1

O=P1(N(CCCl)CCCl)NCCCO1 (stereo unspecified) [CYCLOPHOSPHAMIDE ANHYDROUS]
ILS at 100 mg/kg (Mus musculus [1]): 59.6% | ILS (Mus musculus [1]; dose 100 mg/kg): 52.9% | Survivors (Mus musculus [2]): 0 | Survivors (Mus musculus [3]): 7 | ILS at 200 mg/kg (Mus musculus [4]): > 423%

O=P1(NCCCl)OCCCN1CCCl (stereo unspecified) [IFOSFAMIDE]
Survivors (Mus musculus [5]): 0 | Survivors (Mus musculus [6]): 0 | ILS (Mus musculus [7]): >617 | Survivors (Mus musculus [2]): 0 | Survivors (Mus musculus [8]): 7 | ILS (Mus musculus [4]): 99.8

NP(=O)(OCCC(=O)c1ccccc1)N(CCCl)CCCl (stereo unspecified)
T/C (Mus musculus [9]): 163% | Survivors (Mus musculus [10]): 5 | Survivors (Mus musculus [11]): 6 | T/C (Mus musculus [12]): 106% | T/C (Mus musculus [13]): 63% | T/C (Mus musculus [14]): 221% | Survivors (Mus musculus [15]): 0 | T/C (Mus musculus [16]): Toxic | ILS (Mus musculus [17]): 58.8 | Survivors (Mus musculus [18]): 5 | Survivors (Mus musculus [6]): 0 | T/C (Mus musculus [19]): 92% | T/C (Mus musculus [20]): 89% | T/C (Mus musculus [21]): 223% | T/C (Mus musculus [22]): Toxic | ILS (Mus musculus [23]): 20.6 | Survivors (Mus musculus [24]): 6 | Survivors (Mus musculus [25]): 5 | ILS at 15 mg/kg (Mus musculus [26]): 16.3% | Survivors (Mus musculus [27]): 6 | ILS at 25 mg/kg (Mus musculus [28]): 22.9% | ILS at 100 mg/kg (Mus musculus [1]): -34% | Survivors (Mus musculus [29]): 0 | ILS at 7.5 mg/kg (Mus musculus [30]): 10.7% | ILS at 30 mg/kg (Mus musculus [31]): 35.1% | ILS (Mus musculus [32]): 29.7 | Survivors (Mus musculus [33]): 0 | Survivors (Mus musculus [34]): 5 | ILS at 50 mg/kg (Mus musculus [35]): 43.9%

O=C(CCOP(=O)(NCCCl)NCCCl)c1ccccc1
Survivors (Mus musculus [6]): 0 | T/C (Mus musculus [36]): 138% | Survivors (Mus musculus [37]): 6 | Survivors (Mus musculus [38]): 1 | Survivors (Mus musculus [39]): 6 | ILS at 400 mg/kg (Mus musculus [7]): > 443% | T/C (Mus musculus [40]): 291% | T/C (Mus musculus [41]): 117% | Survivors (Mus musculus [42]): 5 | ILS at 100 mg/kg (Mus musculus [1]): 51.7% | T/C (Mus musculus [43]): 165% | Survivors (Mus musculus [44]): 6 | Survivors (Mus musculus [2]): 0 | Survivors (Mus musculus [45]): 5 | ILS at 50 mg/kg (Mus musculus [35]): 20.2%

O=C(CCOP(=O)(NCCCl)N(CCCl)CCCl)c1ccccc1 (stereo unspecified)
Survivors (Mus musculus [5]): 0 | Survivors (Mus musculus [46]): 0 | ILS at 400 mg/kg (Mus musculus [7]): -19.7% | ILS at 100 mg/kg (Mus musculus [1]): 29.9% | Survivors (Mus musculus [2]): 0 | ILS at 200 mg/kg (Mus musculus [4]): 60.6%
